Source: ChEMBL document CHEMBL1154610, “Discovery and preclinical evaluation of [4-[[1-(3-fluorophenyl)methyl]-1H-indazol-5-ylamino]-5-methylpyrrolo[2,1-f][1,2,4]triazin-6-yl]carbamic acid, (3S)-3-morpholinylmethyl ester (BMS-599626), a selective and orally efficacious inhibitor of human epidermal growth factor receptor 1 and 2 kinases” (J Med Chem, 2009)

Columns and labels:
[1] = tested on: BT-474; assay: Antiproliferative activity against human BT474 cells after 72 hrs by MTT assay; type: functional, cell-based; conditions: BT-474, 72 h
Method in brief: (§1)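 Cell proliferation IC50 reported as the mean of three independent determinations. BT474 is a breast line (HER2+++/HER1+); A2780 serves as a HER-independent control.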

[2] = Antiproliferative activity against mouse SAL2 cells after 72 hrs by MTT assay; type: functional, cell-based; conditions: SAL2, 72 h
[3] = tested on: A2780; assay: Antiproliferative activity against human A2780 cells after 72 hrs by MTT assay; type: functional, cell-based; conditions: A2780, 72 h; method in brief: as §1
[4] = Intrinsic permeability in human Caco-2 cells; type: ADME, cell-based; conditions: read-out: permeability
[5] = Cmax in mouse at 120 mg/kg, po; type: ADME, organism-based; design: dose 120 mg/kg, route oral; conditions: in vivo
[6] = Tmax in mouse at 120 mg/kg, po; type: ADME, organism-based; design: dose 120 mg/kg, route oral; conditions: in vivo
Method in brief: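 Mouse PK, average of three animals. Solution formulation in PG/Tween80/water (40:10:50), given orally at 120 mg/kg or iv at 25 mg/kg. Tmax taken from the oral arm; Vss taken from the iv arm.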

[7] = Mean residence time in mouse at 25 mg/kg, iv; type: ADME, organism-based; design: dose 25 mg/kg, route intravenous; conditions: in vivo
[8] = Oral bioavailability in mouse at 120 mg/kg; type: ADME, organism-based; conditions: in vivo
[9] = Cmax in rat at 10 mg/kg, po; type: ADME, organism-based; design: dose 10 mg/kg, route oral; conditions: in vivo
[10] = Tmax in rat at 10 mg/kg, po; type: ADME, organism-based; design: dose 10 mg/kg, route oral; conditions: in vivo
Method in brief: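 Rat PK, average of three animals. Solution formulation in PEG400/Tween80/water (50:0.1:50), given orally at 10 mg/kg or iv at 2.5 mg/kg. Tmax comes from oral dosing; Vss comes from iv dosing.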

[11] = Clearance in rat at 2.5 mg/kg, iv; type: ADME, organism-based; design: dose 2.5 mg/kg, route intravenous; conditions: in vivo
[12] = Clearance in dog at 1.5 mg/kg, iv; type: ADME, organism-based, Canis lupus familiaris; design: dose 1.5 mg/kg, route intravenous; conditions: in vivo
[13] = Volume of distribution at steady state in dog at 1.5 mg/kg, iv; type: ADME, organism-based, Canis lupus familiaris; design: dose 1.5 mg/kg, route intravenous; conditions: in vivo, read-out: Vdss
Method in brief: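 Dog PK, average of two animals. Compound dosed as a PEG400/Tween80/water (50:0.1:50) solution, orally at 25 mg/kg and iv at 1.5 mg/kg. Oral data give Tmax; iv data give Vss.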

[14] = Cmax in cynomolgus monkey at 5 mg/kg, po; type: ADME, organism-based, Macaca fascicularis; design: dose 5 mg/kg, route oral; conditions: in vivo
[15] = Mean residence time in cynomolgus monkey at 5 mg/kg, iv; type: ADME, organism-based, Macaca fascicularis; design: dose 5 mg/kg, route intravenous; conditions: in vivo
[16] = Volume of distribution at steady state in cynomolgus monkey at 5 mg/kg, iv; type: ADME, organism-based, Macaca fascicularis; design: dose 5 mg/kg, route intravenous; conditions: in vivo, read-out: Vdss
Method in brief: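 Monkey PK, mean of two animals. Compound given as a solution in PEG400/Tween80/water (50:0.1:50), 5 mg/kg both orally and iv. Tmax from the oral route; steady-state volume of distribution from the iv route.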

[17] = Antitumor activity against human GEO cells xenografted in athymic mouse at 120 mg/kg, po qd for 14 days; type: functional; conditions: 336 h, read-out: TGI
Method in brief: (§2)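 Xenograft-bearing mice dosed orally once daily in propylene glycol/Tween80/water (40:10:50). TGI taken as percent tumor growth inhibition during treatment; significance from mean tumor weight at end of treatment; body weight loss and morbidity monitored.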

[18] = Antitumor activity against human GEO cells xenografted in athymic mouse at 180 mg/kg, po qd for 14 days; type: functional; conditions: 336 h, read-out: TGI; method in brief: as §2
[19] = Antitumor activity against human KPL4 cells xenografted in athymic mouse at 180 mg/kg, po qd for 21 days; type: functional; conditions: KPL4, 504 h, read-out: TGI; method in brief: as §2
[20] = tested on: NCI-N87; assay: Antitumor activity against human NCI-N87 cells xenografted in athymic mouse at 120 mg/kg, po qd for 21 days; type: functional; conditions: NCI-N87, 504 h, read-out: TGI; method in brief: as §2
[21] = species on record: Mus musculus; assay: Toxicity in athymic mouse bearing human tumor cells assessed as weight loss; type: organism-based
Method in brief: (§3)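 Mice carried human tumor xenografts (L2987, GEO, KPL4, N87) and were dosed orally once daily in propylene glycol/Tween80/water (40:10:50), with a q.d. × 21 schedule given. The L2987 dose levels included 30, 60 and 180 mg/kg. Toxicity was monitored during treatment as significant weight loss or morbidity.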

[22] = species on record: Mus musculus; assay: Toxicity in athymic mouse bearing human tumor cells assessed as mortality; type: organism-based; method in brief: as §3
[23] = molecular target: T1, Cytochrome P450 1A2 (Homo sapiens, UniProt P05177); assay: Inhibition of human CYP1A2; type: ADME
T1 sequence (P05177 whole entry): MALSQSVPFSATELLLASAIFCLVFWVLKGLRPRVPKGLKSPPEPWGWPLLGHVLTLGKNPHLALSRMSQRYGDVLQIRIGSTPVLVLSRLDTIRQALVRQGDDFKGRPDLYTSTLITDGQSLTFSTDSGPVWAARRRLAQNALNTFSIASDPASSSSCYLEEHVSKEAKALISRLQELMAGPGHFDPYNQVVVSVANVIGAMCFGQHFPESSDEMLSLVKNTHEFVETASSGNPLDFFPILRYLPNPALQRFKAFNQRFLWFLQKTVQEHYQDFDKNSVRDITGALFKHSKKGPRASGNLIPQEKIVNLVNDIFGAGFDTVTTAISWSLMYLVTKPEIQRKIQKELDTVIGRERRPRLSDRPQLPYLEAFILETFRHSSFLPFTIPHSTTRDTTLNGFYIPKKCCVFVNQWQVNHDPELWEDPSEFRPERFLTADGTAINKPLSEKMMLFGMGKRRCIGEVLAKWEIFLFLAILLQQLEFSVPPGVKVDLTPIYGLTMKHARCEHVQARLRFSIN

[24] = molecular target: Cytochrome P450 2C9 (Homo sapiens, UniProt P11712); assay: Inhibition of human CYP2C9; type: ADME
[25] = Protein binding in rat plasma at 10 uM by equilibrium dialysis; type: ADME, cell-free; conditions: read-out: PPB (converted)
[26] = molecular target: T2, Epidermal growth factor receptor and ErbB2 (HER1 and HER2) (Homo sapiens) (UniProt P04626+P00533); assay: Inhibition of HER1/HER2 phosphorylation in human N87 cells by Western blot; type: cell-based; conditions: NCI-N87
[27] = molecular target: T2, Epidermal growth factor receptor and ErbB2 (HER1 and HER2) (Homo sapiens); assay: Inhibition of HER1/HER2-mediated AKT phosphorylation in human GEO cells by Western blot; type: cell-based

Sequence of Cytochrome P450 2C9 (P11712 whole entry): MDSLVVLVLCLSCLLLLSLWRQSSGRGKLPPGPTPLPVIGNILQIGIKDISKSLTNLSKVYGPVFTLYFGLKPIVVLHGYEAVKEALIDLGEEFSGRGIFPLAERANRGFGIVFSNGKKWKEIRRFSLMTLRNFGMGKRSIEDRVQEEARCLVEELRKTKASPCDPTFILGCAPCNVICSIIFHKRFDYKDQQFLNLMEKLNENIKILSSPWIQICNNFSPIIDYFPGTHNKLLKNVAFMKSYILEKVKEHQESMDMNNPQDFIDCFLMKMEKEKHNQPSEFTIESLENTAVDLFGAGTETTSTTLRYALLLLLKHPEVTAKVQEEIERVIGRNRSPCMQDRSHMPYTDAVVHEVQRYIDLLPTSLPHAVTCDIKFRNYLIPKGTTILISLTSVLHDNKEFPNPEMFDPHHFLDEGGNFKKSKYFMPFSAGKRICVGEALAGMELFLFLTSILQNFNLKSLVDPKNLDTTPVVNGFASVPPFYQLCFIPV

For `Cc1c(NC(=O)OC[C@@H]2COCCN2)cn2ncnc(Nc3ccc4c(cnn4Cc4cccc(F)c4)c3)c12` [AC-480], which IC50 [1] is on record?
Its IC50 is 0.31 µM.

And the IC50 [2]?
Its IC50 is 0.24 µM.

What about the IC50 [3] of the same compound?
Its IC50 is > 10 µM.

What about the Papp [4] of the same compound?
The Papp was 21.4 ×10⁻⁶ cm/s.

What about the Cmax [5] of the same compound?
The Cmax was 18000 nM.

And the Tmax [6]?
The Tmax was 1 h.

And the MRT [7]?
The MRT was 3.7 h.

What about the bioavailability [8] of the same compound?
Its bioavailability is 83%.

And the Cmax [9]?
The Cmax was 600 nM.

And the Tmax [10]?
Its Tmax is 0.7 h.

And the clearance [11]?
The clearance was 41.6 mL/min/kg.

What about the clearance [12] of the same compound?
Its clearance is 24.8 mL/min/kg.

And the Vd [13]?
Its Vd is 10.1 L/kg.

And the Cmax [14]?
The Cmax was 500 nM.

What about the MRT [15] of the same compound?
Its MRT is 6.4 h.

And the Vd [16]?
The Vd was 4 L/kg.

What about the inhibition in vivo at 120 mg/kg [17] of the same compound?
Its inhibition in vivo at 120 mg/kg is 95%.

What about the inhibition in vivo at 180 mg/kg [18] of the same compound?
Its inhibition in vivo at 180 mg/kg is 88%.

What about the inhibition in vivo at 180 mg/kg [19] of the same compound?
Its inhibition in vivo at 180 mg/kg is 129%.

What about the inhibition in vivo at 120 mg/kg [20] of the same compound?
Its inhibition in vivo at 120 mg/kg is 81%.

And the Activity [21]?
The Activity was “Non-toxic”.

And the Activity [22]?
Its Activity is “Non-toxic”.

And the IC50 [23]?
Its IC50 is > 40 µM.

What about the IC50 [24] of the same compound?
Its IC50 is 12 µM.

What about the fraction unbound at 10 µM [25] of the same compound?
The fraction unbound at 10 µM was 0.029.

What about the inhibition [26] of the same compound?
The inhibition was “Dose-dependent effect”.

And the inhibition [27]?
The inhibition was “Dose-dependent effect”.
